Assay results reported in ChEMBL document CHEMBL3352809, “Discovery of a Negative Allosteric Modulator of GABAB Receptors” (ACS Med Chem Lett, 2014).
Active and inactive are the calls of the source. The rule behind the calls is not given here.

Tests used:
[1] = biological target: T1, GABA-B receptor (Homo sapiens) (UniProt Q9UBS5+O75899); test: Negative allosteric modulation of recombinant HA-tagged GB1 subunit/Flag-tagged GB2 subunit receptor (unknown origin) expressed in HEK293 cells co-expressing Gqi9 G-protein assessed as inhibition of GABA-induced Ca2+ release at 50 uM by fluorescence assay; format: functional, cell-based
How it was run: (§1)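 Test compound was at 50 μM. Agonists were GABA 100 μM for GABA_B and glutamate 10 μM for mGluR1, 2 and 5. Response was compared with agonist alone. Data are mean SEM of three independent experiments.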

[2] = biological target: Metabotropic glutamate receptor 1 (Homo sapiens) (UniProt Q13255); test: Negative allosteric modulation of mGluR1 (unknown origin) expressed in HEK293 cells assessed as inhibition of glutamate-induced Ca2+ release at 50 uM by fluorescence assay; format: functional, cell-based; how it was run: as §1
[3] = biological target: Metabotropic glutamate receptor 2 (Homo sapiens) (UniProt Q14416); test: Negative allosteric modulation of mGluR2 (unknown origin) expressed in HEK293 cells co-expressing Gqi9 G-protein assessed as inhibition of glutamate-induced Ca2+ release at 50 uM by fluorescence assay; format: functional, cell-based; how it was run: as §1
[4] = biological target: T1, GABA-B receptor (Homo sapiens); test: Displacement of [3H]CGP54626 from recombinant HA-tagged GB1 subunit/Flag-tagged GB2 subunit receptor (unknown origin) expressed in CHO cells up to 100 uM by scintillation proximity assay; format: cell-based
[5] = biological target: T1, GABA-B receptor (Homo sapiens); test: (§2) Negative allosteric modulation of recombinant HA-tagged GB1 subunit/Flag-tagged GB2 subunit receptor (unknown origin) expressed in HEK293 cells co-expressing Gqi9 G-protein assessed as inhibition of GABA-induced IP production by liquid scintillation counting; format: cell-based
How it was run: (§3)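 IP3 formation in HEK293 cells overexpressing GABA_B receptors (GB1 + GB2) and Gq_i9 chimeric proteins. Compounds were tested at 100 μM against GABA 1 μM, with GABA dose-response curves run with or without compound. Inhibition curves were run with compound titrated in the presence of 1 μM GABA to derive IC50. Data are mean SEM of three independent experiments.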

GABA-B receptor = GABA-B receptor (Homo sapiens, UniProt O75899+Q9UBS5); test: as §2; format: cell-based; how it was run: as §3
[6] = biological target: Metabotropic glutamate receptor 5 (Homo sapiens) (UniProt P41594); test: Negative allosteric modulation of mGluR5 (unknown origin) expressed in HEK293 cells assessed as inhibition of glutamate-induced Ca2+ release at 50 uM by fluorescence assay; format: functional, cell-based; how it was run: as §1
HEK293 = test: Effect on ERK1/2 protein expression in HEK293 cells at 100 uM by immunoblotting; format: functional, cell-based; details: Homo sapiens
How it was run: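 ERK1/2 phosphorylation in HEK293 cells overexpressing GABA_B receptors (GB1 + GB2), stimulated with baclofen (100 μM) or CGP7930 (100 μM), with or without test compound at 100 μM. Data are mean SEM of three independent experiments. Significance was taken versus agonist alone.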

Chain of GABA-B receptor (Q9UBS5 whole entry): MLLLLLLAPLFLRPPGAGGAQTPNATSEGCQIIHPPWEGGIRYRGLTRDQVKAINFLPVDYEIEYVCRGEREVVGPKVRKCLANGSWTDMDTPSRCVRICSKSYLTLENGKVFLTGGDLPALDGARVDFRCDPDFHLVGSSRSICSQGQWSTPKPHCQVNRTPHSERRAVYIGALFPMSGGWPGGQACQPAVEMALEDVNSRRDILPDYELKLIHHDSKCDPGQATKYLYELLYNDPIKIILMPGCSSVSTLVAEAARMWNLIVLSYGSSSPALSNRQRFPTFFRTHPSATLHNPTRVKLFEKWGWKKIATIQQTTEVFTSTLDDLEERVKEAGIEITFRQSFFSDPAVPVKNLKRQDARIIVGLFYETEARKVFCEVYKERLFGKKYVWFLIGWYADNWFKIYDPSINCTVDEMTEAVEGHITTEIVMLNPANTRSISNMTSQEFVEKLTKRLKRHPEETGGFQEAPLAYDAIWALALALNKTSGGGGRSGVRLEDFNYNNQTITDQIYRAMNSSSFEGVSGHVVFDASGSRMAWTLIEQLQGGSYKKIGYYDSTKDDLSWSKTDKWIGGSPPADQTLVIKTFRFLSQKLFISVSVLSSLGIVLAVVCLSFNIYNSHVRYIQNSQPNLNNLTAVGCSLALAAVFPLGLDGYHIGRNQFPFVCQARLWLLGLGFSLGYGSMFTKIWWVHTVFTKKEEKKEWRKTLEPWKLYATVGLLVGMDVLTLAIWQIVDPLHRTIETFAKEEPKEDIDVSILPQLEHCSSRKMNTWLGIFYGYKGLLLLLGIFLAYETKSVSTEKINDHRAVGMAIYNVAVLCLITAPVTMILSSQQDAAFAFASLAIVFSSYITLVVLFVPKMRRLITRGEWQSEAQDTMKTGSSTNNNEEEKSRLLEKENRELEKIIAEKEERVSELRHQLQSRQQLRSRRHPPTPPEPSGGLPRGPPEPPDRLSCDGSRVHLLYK
Chain of GABA-B receptor (O75899 whole entry): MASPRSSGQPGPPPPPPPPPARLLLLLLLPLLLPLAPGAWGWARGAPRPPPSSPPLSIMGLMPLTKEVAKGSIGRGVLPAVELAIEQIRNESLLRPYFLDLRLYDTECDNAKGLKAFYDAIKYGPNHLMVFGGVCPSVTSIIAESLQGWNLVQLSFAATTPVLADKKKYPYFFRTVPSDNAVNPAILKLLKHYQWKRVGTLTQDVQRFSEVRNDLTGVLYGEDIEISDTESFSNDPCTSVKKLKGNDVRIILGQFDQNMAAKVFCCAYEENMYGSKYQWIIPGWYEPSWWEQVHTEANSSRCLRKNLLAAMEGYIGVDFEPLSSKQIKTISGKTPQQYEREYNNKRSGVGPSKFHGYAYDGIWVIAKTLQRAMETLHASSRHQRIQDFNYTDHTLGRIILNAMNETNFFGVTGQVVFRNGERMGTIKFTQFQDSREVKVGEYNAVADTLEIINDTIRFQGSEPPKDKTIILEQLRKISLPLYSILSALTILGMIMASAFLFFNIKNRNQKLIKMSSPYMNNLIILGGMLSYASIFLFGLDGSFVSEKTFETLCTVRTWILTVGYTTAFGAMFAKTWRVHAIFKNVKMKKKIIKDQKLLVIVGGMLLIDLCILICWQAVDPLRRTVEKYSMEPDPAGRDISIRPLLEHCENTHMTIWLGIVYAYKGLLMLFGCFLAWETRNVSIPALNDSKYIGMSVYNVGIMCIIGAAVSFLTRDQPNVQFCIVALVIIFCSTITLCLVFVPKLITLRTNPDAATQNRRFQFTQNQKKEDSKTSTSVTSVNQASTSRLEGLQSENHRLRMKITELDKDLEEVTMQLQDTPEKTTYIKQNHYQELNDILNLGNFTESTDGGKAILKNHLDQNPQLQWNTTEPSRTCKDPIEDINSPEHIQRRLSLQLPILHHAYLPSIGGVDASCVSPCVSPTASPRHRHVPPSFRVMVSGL
Chain of Metabotropic glutamate receptor 5 (Homo sapiens) (P41594 21-1212 limits assumed): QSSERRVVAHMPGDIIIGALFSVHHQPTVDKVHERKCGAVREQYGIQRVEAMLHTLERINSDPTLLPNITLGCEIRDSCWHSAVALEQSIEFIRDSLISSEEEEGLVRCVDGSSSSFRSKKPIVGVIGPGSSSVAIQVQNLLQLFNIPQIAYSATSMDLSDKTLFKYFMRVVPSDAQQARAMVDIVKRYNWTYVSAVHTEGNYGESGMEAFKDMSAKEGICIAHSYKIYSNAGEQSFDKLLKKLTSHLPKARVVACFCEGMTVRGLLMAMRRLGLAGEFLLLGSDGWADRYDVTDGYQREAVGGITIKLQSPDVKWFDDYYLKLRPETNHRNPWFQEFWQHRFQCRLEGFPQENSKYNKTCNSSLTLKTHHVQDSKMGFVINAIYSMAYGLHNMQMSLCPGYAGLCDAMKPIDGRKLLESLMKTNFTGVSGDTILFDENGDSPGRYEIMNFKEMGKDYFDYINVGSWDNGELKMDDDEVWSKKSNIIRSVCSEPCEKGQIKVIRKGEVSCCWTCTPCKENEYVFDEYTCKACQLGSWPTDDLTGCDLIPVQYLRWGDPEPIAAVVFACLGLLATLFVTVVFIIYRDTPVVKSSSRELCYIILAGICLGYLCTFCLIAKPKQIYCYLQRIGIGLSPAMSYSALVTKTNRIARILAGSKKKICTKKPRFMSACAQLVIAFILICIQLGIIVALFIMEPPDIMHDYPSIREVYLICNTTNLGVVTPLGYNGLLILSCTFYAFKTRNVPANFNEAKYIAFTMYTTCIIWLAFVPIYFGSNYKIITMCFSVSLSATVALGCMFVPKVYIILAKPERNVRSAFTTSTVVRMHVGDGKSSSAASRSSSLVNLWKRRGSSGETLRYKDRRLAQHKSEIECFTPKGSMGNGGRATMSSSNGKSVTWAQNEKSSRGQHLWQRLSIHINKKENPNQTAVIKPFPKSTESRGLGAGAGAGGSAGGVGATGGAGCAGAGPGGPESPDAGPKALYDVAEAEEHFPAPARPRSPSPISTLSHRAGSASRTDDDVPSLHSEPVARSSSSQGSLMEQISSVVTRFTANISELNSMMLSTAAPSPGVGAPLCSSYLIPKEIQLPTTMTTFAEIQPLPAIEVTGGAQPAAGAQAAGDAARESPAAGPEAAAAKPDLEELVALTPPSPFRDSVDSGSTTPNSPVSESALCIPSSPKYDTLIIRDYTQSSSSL
Chain of Metabotropic glutamate receptor 1 (Homo sapiens) (Q13255 19-1194 limits assumed): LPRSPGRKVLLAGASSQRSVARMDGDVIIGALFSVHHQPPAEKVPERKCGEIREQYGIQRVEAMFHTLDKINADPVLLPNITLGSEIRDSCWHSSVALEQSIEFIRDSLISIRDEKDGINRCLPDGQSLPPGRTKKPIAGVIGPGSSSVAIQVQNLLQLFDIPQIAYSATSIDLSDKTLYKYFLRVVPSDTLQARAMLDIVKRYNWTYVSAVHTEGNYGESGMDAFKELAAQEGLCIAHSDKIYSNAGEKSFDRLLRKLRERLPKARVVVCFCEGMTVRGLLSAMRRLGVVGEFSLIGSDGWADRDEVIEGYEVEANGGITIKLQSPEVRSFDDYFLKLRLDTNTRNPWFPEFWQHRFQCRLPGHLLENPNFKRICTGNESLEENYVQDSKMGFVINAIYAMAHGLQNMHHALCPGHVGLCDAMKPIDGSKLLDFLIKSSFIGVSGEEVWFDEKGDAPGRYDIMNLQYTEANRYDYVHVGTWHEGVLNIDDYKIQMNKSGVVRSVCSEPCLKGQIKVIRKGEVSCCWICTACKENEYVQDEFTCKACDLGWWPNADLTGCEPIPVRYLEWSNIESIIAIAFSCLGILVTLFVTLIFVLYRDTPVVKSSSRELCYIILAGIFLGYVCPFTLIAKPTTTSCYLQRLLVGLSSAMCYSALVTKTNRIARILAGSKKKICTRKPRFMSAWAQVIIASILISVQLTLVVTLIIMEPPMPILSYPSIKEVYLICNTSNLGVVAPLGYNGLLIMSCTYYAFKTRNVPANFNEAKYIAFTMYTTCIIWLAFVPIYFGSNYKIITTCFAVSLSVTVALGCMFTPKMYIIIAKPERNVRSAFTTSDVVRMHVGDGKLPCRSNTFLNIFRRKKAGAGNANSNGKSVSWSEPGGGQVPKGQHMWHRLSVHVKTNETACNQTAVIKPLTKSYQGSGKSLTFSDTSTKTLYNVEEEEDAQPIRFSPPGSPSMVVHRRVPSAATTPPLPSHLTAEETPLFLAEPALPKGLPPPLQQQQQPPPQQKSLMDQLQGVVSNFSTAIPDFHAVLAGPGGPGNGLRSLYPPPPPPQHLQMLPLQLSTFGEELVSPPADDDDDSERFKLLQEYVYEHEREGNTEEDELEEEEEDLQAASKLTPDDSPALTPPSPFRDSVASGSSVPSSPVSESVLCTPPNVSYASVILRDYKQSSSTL
Chain of Metabotropic glutamate receptor 2 (Homo sapiens) (Q14416 19-872 limits assumed): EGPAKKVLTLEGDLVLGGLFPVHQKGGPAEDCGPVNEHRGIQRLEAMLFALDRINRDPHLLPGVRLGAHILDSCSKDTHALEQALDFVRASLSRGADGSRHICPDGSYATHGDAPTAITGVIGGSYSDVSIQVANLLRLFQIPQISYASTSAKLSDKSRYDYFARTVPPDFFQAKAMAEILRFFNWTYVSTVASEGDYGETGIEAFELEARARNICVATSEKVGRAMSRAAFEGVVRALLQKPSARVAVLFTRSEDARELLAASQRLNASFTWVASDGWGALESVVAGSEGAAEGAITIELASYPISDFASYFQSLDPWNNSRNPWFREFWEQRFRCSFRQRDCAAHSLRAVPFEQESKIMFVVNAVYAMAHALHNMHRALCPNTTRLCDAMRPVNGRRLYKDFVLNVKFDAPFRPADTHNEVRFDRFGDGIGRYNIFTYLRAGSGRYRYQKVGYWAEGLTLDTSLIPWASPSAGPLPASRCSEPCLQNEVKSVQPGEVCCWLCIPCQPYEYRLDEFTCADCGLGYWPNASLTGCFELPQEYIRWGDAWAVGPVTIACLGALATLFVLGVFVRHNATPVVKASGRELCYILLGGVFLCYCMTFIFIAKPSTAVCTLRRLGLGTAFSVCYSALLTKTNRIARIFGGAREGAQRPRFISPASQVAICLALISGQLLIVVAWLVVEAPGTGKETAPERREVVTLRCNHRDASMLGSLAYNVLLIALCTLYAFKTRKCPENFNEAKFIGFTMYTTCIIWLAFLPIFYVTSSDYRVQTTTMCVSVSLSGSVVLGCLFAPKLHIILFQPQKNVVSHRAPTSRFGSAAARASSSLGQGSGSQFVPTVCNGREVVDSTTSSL

inhibition [1] | inhibition [2] | inhibition [3] | inhibition [4] | inhibition [5] | IC50 (GABA-B receptor) [µM] | inhibition [6] | SMILES | inhibition (HEK293)
Active | inactive | inactive | inactive | Dose-dependent effect | 37.9 | inactive | CC(C)(C)c1cc(/C=C/C(=O)C(=O)O)cc(C(C)(C)C)c1O | –
– | – | – | – | Dose-dependent effect | 21.3 | – | CC(C)(C)c1cc(/C=C/C=O)cc(C(C)(C)C)c1O | –
– | – | – | – | – | – | – | COC(O)CC(O)c1cc(C(C)(C)C)c(O)c(C(C)(C)C)c1 (stereo not given) | inactive
